# In ChEMBL document CHEMBL3414476, “Novel multitarget-directed ligands (MTDLs) with acetylcholinesterase (AChE) inhibitory and serotonergic subtype 4 receptor (5-HT4R) agonist activities as potential agents against Alzheimer's disease: the design of donecopride” (J Med Chem, 2015):
# Active and inactive are the calls of the source. No cut-off for these calls is given here.
# Assays:
# Acetylcholinesterase [1] = target: T1, Acetylcholinesterase (Homo sapiens, UniProt P22303); assay: Inhibition of human erythrocyte AChE pre-incubated for 5 mins before acetylthiocholine iodide substrate by Ellman' method
# T1 sequence (P22303 whole entry): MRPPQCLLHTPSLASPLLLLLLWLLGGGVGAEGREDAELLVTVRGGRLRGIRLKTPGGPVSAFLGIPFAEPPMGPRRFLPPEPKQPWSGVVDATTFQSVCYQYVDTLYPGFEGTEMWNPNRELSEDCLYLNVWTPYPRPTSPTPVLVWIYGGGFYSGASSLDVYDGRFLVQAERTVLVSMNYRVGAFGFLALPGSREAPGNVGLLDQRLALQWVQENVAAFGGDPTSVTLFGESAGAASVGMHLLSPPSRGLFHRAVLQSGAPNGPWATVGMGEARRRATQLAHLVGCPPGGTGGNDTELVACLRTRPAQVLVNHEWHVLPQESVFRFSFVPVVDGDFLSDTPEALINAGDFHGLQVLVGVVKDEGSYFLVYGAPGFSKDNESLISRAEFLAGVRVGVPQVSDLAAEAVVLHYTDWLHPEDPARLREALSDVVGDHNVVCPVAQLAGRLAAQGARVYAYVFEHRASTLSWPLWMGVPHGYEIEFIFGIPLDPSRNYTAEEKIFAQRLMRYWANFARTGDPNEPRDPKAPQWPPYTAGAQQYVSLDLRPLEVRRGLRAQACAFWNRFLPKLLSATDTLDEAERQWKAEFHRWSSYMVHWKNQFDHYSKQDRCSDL
# Cholinesterase = Cholinesterase (Equus caballus, UniProt P81908); assay: Inhibition of equine serum BuChE pre-incubated for 5 mins before butyrylthiocholine iodide substrate by Ellman' method
# Sequence of Cholinesterase (P81908 whole entry): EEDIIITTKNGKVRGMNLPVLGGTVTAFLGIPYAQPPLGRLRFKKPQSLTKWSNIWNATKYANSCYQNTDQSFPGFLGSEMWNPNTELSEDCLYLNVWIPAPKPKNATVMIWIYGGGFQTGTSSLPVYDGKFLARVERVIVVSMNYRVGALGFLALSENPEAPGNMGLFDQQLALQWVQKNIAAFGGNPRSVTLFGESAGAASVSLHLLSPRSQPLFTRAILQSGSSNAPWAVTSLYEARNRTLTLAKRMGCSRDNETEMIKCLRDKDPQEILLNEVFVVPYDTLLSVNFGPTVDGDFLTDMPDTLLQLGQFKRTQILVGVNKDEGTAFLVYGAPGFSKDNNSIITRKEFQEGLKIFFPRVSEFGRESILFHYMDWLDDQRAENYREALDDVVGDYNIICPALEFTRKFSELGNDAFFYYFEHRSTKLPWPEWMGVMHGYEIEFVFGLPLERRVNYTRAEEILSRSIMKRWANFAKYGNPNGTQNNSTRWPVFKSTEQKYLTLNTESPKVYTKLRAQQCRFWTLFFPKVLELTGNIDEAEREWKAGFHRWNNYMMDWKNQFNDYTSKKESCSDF
# Summary of the method: (§1)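 Ellman assay in 96-well format: 0.3 mM DTNB in phosphate buffer pH 7.4, compound in DMSO, and enzyme (human erythrocyte AChE or equine serum BuChE, 0.05 U final) preincubated 5 min at 25 °C. Started with 10 mM acetyl- or butyrylthiocholine iodide; A412 followed every minute for 10 min, substrate-free blank.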
# [2] = target: 5-hydroxytryptamine receptor 4 (Cavia porcellus, UniProt O70528); assay: Displacement of [3H]GR113808 from 5-HT4R in guinea pig brain membranes incubated for 30 mins by radioligand binding assay; format: cell membranes, Membrane
# Sequence of 5-hydroxytryptamine receptor 4 (O70528 whole entry): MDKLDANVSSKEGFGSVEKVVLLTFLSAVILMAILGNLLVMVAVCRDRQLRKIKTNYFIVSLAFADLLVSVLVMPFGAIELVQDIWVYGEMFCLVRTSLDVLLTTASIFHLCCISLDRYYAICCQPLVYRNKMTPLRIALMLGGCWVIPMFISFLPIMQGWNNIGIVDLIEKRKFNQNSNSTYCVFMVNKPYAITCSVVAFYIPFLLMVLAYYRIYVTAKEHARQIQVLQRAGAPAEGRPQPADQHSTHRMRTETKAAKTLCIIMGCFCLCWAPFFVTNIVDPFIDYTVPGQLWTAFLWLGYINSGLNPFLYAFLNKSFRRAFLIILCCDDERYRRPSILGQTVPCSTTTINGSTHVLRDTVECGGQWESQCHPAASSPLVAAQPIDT
# Mus musculus [3] = assay: Antiamnesic activity in NMRI mouse assessed as reversal of scopolamine-induced spontaneous alteration deficit at 0.3 mg/kg, ip by Y maze test; format: functional, organism-based; set-up: dose 0.3 mg/kg
# Summary of the method: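 Male NMRI mice, 3 months old, 35−40 g. Scopolamine 0.5 mg/kg SC 30 min before the Y-maze test; test drug in 0.9% NaCl IP 30 min before. Spontaneous alternation = actual/possible alternations (total arm entries minus two) × 100. n = 10−12. Compared with 50% by univariate t test.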
# Mus musculus [4] = assay: Toxicity in NMRI mouse assessed as induction of hypoactivity at 100 mg/kg, ip; format: organism-based; set-up: dose 100 mg/kg, route intraperitoneal; conditions: in vivo
# Summary of the method: (§2)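 Mice in groups of four received graded IP doses of […]. Behavioural and neurological changes (hypo- or hyperactivity, ataxia, tremors, convulsion, etc.) were scored by standardized observation at 30 min, 3 h and 24 h against controls.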
# [5] = target: 5-hydroxytryptamine receptor 4 (Homo sapiens) (UniProt Q13639); assay: Agonist activity at HA-tagged 5-HT4R (unknown origin) expressed in COS7 cells assessed as cAMP accumulation by HTRF assay; format: functional, cell-based; set-up: concentration or dose not given beside the values; conditions: COS-7
# Sequence of 5-hydroxytryptamine receptor 4 (Homo sapiens) (Q13639 whole entry): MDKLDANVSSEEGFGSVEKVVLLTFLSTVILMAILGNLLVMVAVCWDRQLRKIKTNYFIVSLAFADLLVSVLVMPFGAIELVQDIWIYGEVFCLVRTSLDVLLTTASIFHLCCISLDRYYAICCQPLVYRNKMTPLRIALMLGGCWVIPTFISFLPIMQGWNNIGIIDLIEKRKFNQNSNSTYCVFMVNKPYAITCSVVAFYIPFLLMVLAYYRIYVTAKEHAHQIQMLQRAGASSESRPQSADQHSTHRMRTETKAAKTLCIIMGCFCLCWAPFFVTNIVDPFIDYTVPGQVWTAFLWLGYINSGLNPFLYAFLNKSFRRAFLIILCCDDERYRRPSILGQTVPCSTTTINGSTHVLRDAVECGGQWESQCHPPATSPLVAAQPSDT
# Mus musculus [6] = assay: Toxicity in NMRI mouse assessed as effect on spontaneous locomotor activity at 10 mg/kg, ip dosed 30 mins before placing mouse in actimeter; format: organism-based; set-up: dose 10 mg/kg, route intraperitoneal; conditions: in vivo, 0.5 h
# Summary of the method: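 Adult male NMRI mice were dosed IP 30 min before being placed individually in an infrared actimeter. Beam interruptions were counted over 30 min. Mean ± SD, n = 9–10, SNK test versus NaCl.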
# Mus musculus [7] = assay: Toxicity in NMRI mouse assessed as toxic symptoms at 1 to 10 mg/kg, ip; format: organism-based; set-up: dose 1-10 mg/kg, route intraperitoneal; conditions: in vivo; summary of the method: as §2
# Mus musculus [8] = assay: Antidepressant-like activity in NMRI mouse assessed as reduction in immobility time at 0.3 mg/kg, ip administered 30 mins before test; format: functional, organism-based; set-up: dose 0.3 mg/kg
# Summary of the method: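 Male NMRI mice given drug in 0.9% NaCl IP 30 min before the test, not pretested. Each mouse swam 6 min in a 12 cm diameter cylinder, water 13 cm deep at 23−24 °C. Immobility was scored over the last 4 min. n = 10−12, SNK test versus NaCl.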
# Mus musculus [9] = assay: Increase in sAPPalpha level in C57BL/6 mouse CSF at 1 mg/kg, ip measured after 90 mins by ELISA method; format: functional, organism-based; set-up: dose 1 mg/kg
# Summary of the method: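 Wild-type C57BL/6 mice, 2 months old, n = 7/group. Single IP injection of vehicle (0.9% NaCl, 0.2% DMSO) or drug. After 90 min, CSF was taken from the cisterna magna under anesthesia, frozen at −80 °C and heated at 60 °C for 5 min. sAPPα measured by mouse/rat ELISA read at 620/450 nm. Unpaired t test.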
# [10] = target: 5-hydroxytryptamine receptor 4 (Homo sapiens) (UniProt Q13639); assay: Displacement of [3H]GR113808 from human 5-HT4R at 1 uM by radioligand binding assay
# Summary of the method: (§3)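 Recombinant human 5-HT4 membranes, 2.5 μg protein, incubated in duplicate with 0.2 nM [3H]GR113808 in 25 mM Tris pH 7.4 for 60 min at 25 °C, with or without drug at 10−6 or 10−8 M. Filtered on PEI-presoaked GF/C filters, washed with ice-cold buffer. Nonspecific binding with 30 μM serotonin. Read-out is % inhibition of binding.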
# [11] = target: 5-hydroxytryptamine receptor 4 (Homo sapiens) (UniProt Q13639); assay: Activity at 5-HT4R (unknown origin) expressed in COS7 cells assessed as increase in sAPPalpha release relative to 5-HT; format: cell-based; conditions: COS-7
# [12] = Toxicity in ip dosed NMRI mouse; format: organism-based; conditions: in vivo
# Mus musculus [13] = assay: Toxicity in NMRI mouse assessed as induction of passivity at 100 mg/kg, ip; format: organism-based; set-up: dose 100 mg/kg, route intraperitoneal; conditions: in vivo; summary of the method: as §2
# [14] = target: 5-hydroxytryptamine receptor 4 (Homo sapiens) (UniProt Q13639); assay: Displacement of [3H]GR113808 from human 5-HT4R at 10 nM by radioligand binding assay; summary of the method: as §3
# [15] = target: Cholinesterase (Equus caballus) (UniProt P81908); assay: Inhibition of equine serum BuChE at 10 uM pre-incubated for 5 mins before butyrylthiocholine iodide substrate by Ellman' method; summary of the method: as §1
# Sequence of Cholinesterase (Equus caballus) (P81908 whole entry): as the sequence (P81908 whole entry) above
# Acetylcholinesterase [16] = target: T1, Acetylcholinesterase; assay: Inhibition of human erythrocyte AChE at 10 uM pre-incubated for 5 mins before acetylthiocholine iodide substrate by Ellman' method; summary of the method: as §1
# Mus musculus [17] = assay: Toxicity in NMRI mouse assessed as induction of sleep at 10 mg/kg, ip; format: organism-based; set-up: dose 10 mg/kg, route intraperitoneal; conditions: in vivo; summary of the method: as §2
# Mus musculus [18] = assay: Toxicity in NMRI mouse assessed as induction of hypoactivity at 10 mg/kg, ip; format: organism-based; set-up: dose 10 mg/kg, route intraperitoneal; conditions: in vivo; summary of the method: as §2
# Mus musculus [19] = assay: Toxicity in NMRI mouse assessed as induction of ataxia at 10 mg/kg, ip; format: organism-based; set-up: dose 10 mg/kg, route intraperitoneal; conditions: in vivo; summary of the method: as §2
# Mus musculus [20] = assay: Antiamnesic activity in NMRI mouse assessed as reversal of scopolamine-induced spontaneous alteration deficit at 1 mg/kg, ip by Y maze test; format: functional, organism-based; set-up: dose 1 mg/kg
# Mus musculus [21] = assay: Antiamnesic activity in NMRI mouse assessed as reversal of scopolamine-induced spontaneous alteration deficit at 0.1 mg/kg, ip co-administered with 0.3 mg/kg DPZ by Y maze test; format: functional, organism-based
# Summary of the method: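 Scopolamine 0.5 mg/kg given SC 30 min before the Y-maze test. The reference combination was 0.1 mg/kg IP (30 min before) plus DPZ 0.3 mg/kg SC (20 min before), in 0.9% NaCl vehicle. Percent spontaneous alternation = actual/(total arm entries − 2) × 100. Mean ± SD, n = 10–12, univariate t test versus 50%.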
# Mus musculus [22] = assay: Toxicity in NMRI mouse assessed as induction of irritability at 2 mg/kg, ip; format: organism-based; set-up: dose 2 mg/kg, route intraperitoneal; conditions: in vivo
# Summary of the method: (§4)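 Behavioural and neurological changes scored by standardized observation at 30 min, 3 h and 24 h against controls.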
# Mus musculus [23] = assay: Toxicity in NMRI mouse assessed as induction of exophtalmy at 2 mg/kg, ip; format: organism-based; set-up: dose 2 mg/kg, route intraperitoneal; conditions: in vivo; summary of the method: as §4
# Mus musculus [24] = assay: Toxicity in NMRI mouse assessed as induction of hyperactivity at 2 mg/kg, ip; format: organism-based; set-up: dose 2 mg/kg, route intraperitoneal; conditions: in vivo; summary of the method: as §4
structure (smiles),measurement,setting,value
COc1cc(N)c(Cl)cc1C(=O)CCC1CCN(Cc2cccnc2)CC1,IC50,Acetylcholinesterase [1],45 nM
same,IC50,Cholinesterase,9160 nM
same,Ki,[2],20.4 nM
COc1cc(N)c(Cl)cc1C(O)CCC1CCN(CC2CCCCC2)CC1 (stereo not given),IC50,Acetylcholinesterase [1],1030 nM
same,IC50,Cholinesterase,3640 nM
same,Ki,[2],122 nM
COc1cc(N)c(Cl)cc1C(=O)OCC1CCN(CC2CCCCC2)CC1,IC50,Cholinesterase,4100 nM
COc1cc(N)c(Cl)cc1C(=O)CCC1CCN(CC2CCCCC2)CC1,Activity,Mus musculus [3],Active
same,Activity,Mus musculus [4],Toxic
same,Activity,[5],48.3%
same,Activity,Mus musculus [6],Non-toxic
same,Activity,Mus musculus [7],Non-toxic
same,Activity,Mus musculus [8],Active
same,Activity,Mus musculus [9],Active
same,IC50,Cholinesterase,3530 nM
same,inhibition,[10],100%
same,Emax,[11],22.5%
same,LD50,[12],75 mg/kg
same,Activity,Mus musculus [13],Toxic
same,inhibition,[14],73%
COc1cc(N)c(Cl)cc1C(=O)CCC1CCN(Cc2ccccc2)CC1,Activity,[5],65%
same,IC50,Acetylcholinesterase [1],8.5 nM
same,IC50,Cholinesterase,1830 nM
same,inhibition,[10],100%
same,Ki,[2],14.3 nM
same,inhibition,[14],41%
COc1cc(N)c(Cl)cc1C(=O)CCC1CCN(Cc2ccncc2)CC1,inhibition,[15],46%
same,IC50,Acetylcholinesterase [1],121 nM
same,Ki,[2],20.6 nM
CO/N=C(\CCC1CCN(CC2CCCCC2)CC1)c1cc(Cl)c(N)cc1OC,inhibition,Acetylcholinesterase [16],33%
same,IC50,Cholinesterase,7420 nM
COc1cc(N)c(Cl)cc1C(=O)CCC1CCN(CC2CC2)CC1,IC50,Cholinesterase,6600 nM
COc1cc(N)c(Cl)cc1C(=O)CCC1CCN(CC2CCCCCC2)CC1,Activity,[5],58%
same,IC50,Cholinesterase,4000 nM
same,inhibition,[10],99%
same,inhibition,[14],46%
COc1cc(N)c(Cl)cc1/C(CCC1CCN(CC2CCCCC2)CC1)=N/O,Ki,[2],193 nM
CN(C)CCCN1c2ccccc2Sc2ccc(Cl)cc21 [CHLORPROMAZINE],Activity,Mus musculus [17],Toxic
same,Activity,Mus musculus [18],Toxic
same,Activity,Mus musculus [19],Toxic
COc1cc(N)c(Cl)cc1C(=O)CCC1CCN(CCC2CCCCC2)CC1,IC50,Cholinesterase,6340 nM
COc1cc(N)c(Cl)cc1C(=O)CCC1CCN(CC2CCCC2)CC1,Activity,[5],48%
same,IC50,Cholinesterase,6910 nM
same,inhibition,[10],100%
same,inhibition,[14],58%
COc1cc(N)c(Cl)cc1C(=O)CCC1CCN(CC2CCCCC2C)CC1 (stereo not given),IC50,Cholinesterase,4340 nM
COc1cc(N)c(Cl)cc1C(=O)CCC1CCN(CC2CCC2)CC1,inhibition,[15],47%
COc1cc2c(cc1OC)C(=O)C(CC1CCN(Cc3ccccc3)CC1)C2 (stereo not given),Activity,Mus musculus [20],Active
CCCCN1CCC(CCC(=O)c2cc(Cl)c(N)cc2OC)CC1,IC50,Acetylcholinesterase [1],403 nM
same,Activity,Mus musculus [21],Active
same,Ki,[2],9.3 nM
COc1cc(N)c(Cl)cc1C(=O)NCC1CCN(CC2CCCCC2)CC1,inhibition,Acetylcholinesterase [16],45%
same,Ki,[2],2.25 nM
COc1cc(N)c(Cl)cc1C(=O)CCC1CCN(CC2CCNCC2)CC1,inhibition,[15],26%
same,Activity,[5],20%
same,inhibition,[10],100%
same,inhibition,[14],69%
CC(N)Cc1ccccc1 (stereo not given) [AMPHETAMINE],Activity,Mus musculus [22],Toxic
same,Activity,Mus musculus [23],Toxic
same,Activity,Mus musculus [24],Toxic
